Activity calls are given as the source filed them. The calls are words filed in the database; no cut-off is given here.
Key:
[1] = test system: MDA-MB-231; assay: Cytotoxicity against human MDA-MB-231 cells assessed as cell viability after 48 hrs by MTT assay; assay type: functional, cell-based; conditions: MDA-MB-231, 48 h
Method in brief: (§1)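 MDA-MB-231 cells were grown in L-15 with 10% FCS at 37 °C and seeded at (2-3) × 10^4 per well. Exposure was 24 and/or 48 h, then MTT for at least 4 h, with absorbance read at 570/630 nm. Each condition had at least 3 replicates, reported as mean ± SD of a representative experiment repeated at least three times.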

[2] = test system: Trichophyton mentagrophytes; assay: Antifungal activity against Trichophyton mentagrophytes IBT 2724 after 7 days by micro broth dilution method; assay type: functional, organism-based; conditions: IBT 2724, 168 h
Method in brief: (§2)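 T. mentagrophytes IBT2724 was tested by broth microdilution using an 8-fold dilution series of 10 concentrations from 50 μM down to 0.4 μM, with 1% DMSO. The inoculum was prepared per CLSI M38-A2, adjusted to OD530 0.90–1.5 and diluted 50-fold in RPMI/MOPS at pH 7.00. Plates ran 7 days at 37 °C with an OD read-out. IC50 came from a variable-slope sigmoidal fit.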

[3] = test system: Trichophyton rubrum; assay: Antifungal activity against Trichophyton rubrum IBT 29284 after 7 days by micro broth dilution method; assay type: functional, organism-based; conditions: IBT 29284, 168 h
Method in brief: (§3)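 T. rubrum IBT29284 was tested by broth microdilution using a 4-fold dilution series of 10 concentrations from 50 μM down to 0.2 μM, with 1% DMSO. The inoculum followed CLSI M38-A2, set to OD530 0.90–1.5 and diluted 50-fold in RPMI/MOPS at pH 7.00. Incubation was 7 days at 37 °C, read by OD. IC50 came from a variable-slope sigmoidal fit.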

[4] = test system: Trichophyton rubrum; assay: Antifungal activity against Trichophyton rubrum IBT 29284 at 50 uM after 7 days by micro broth dilution method; assay type: functional; conditions: for inhibition at 50 µM: IBT 29284, 168 h; method in brief: as §3
[5] = test system: Trichophyton mentagrophytes; assay: Antifungal activity against Trichophyton mentagrophytes IBT 2724 at 50 uM after 7 days by micro broth dilution method; assay type: functional; conditions: for inhibition at 50 µM: IBT 2724, 168 h; method in brief: as §2
[6] = test system: MDA-MB-231; assay: Cytotoxicity against human MDA-MB-231 cells assessed as cell viability at 50 uM after 48 hrs by MTT assay; assay type: functional; conditions: for inhibition at 50 µM: MDA-MB-231, 48 h; method in brief: as §1
[7] = test system: SCC114; assay: Cytotoxicity against human SCC114 cells by phenotype-based spindle multipolarity assay; assay type: functional, cell-based

SMILES	IC50 [1] [nM]	IC50 [2] [nM]	inhibition [4]	inhibition [5]	other results
COc1cc(OC)c2c(c1Cl)O[C@]1(C2=O)C(SCc2ccccc2)=CC(=O)C[C@H]1C	4700	58	–	–	IC50 [3]: 1300 nM
COc1cccc(COC2=CC(=O)C[C@@H](C)[C@]23Oc2c(Cl)c(OC)cc(OC)c2C3=O)c1	8100	140	–	–	IC50 [3]: 960 nM
COc1cc(OC)c2c(c1Cl)O[C@]1(C2=O)C(Cl)=CC(=O)C[C@H]1C	3200	–	–	–	inhibition at 50 µM [4]: < 50%; inhibition at 50 µM [5]: < 50%
COC1=CC(=O)C[C@@H](C)[C@]12Oc1c(Cl)c(OC)c(N)c(OC)c1C2=O	–	–	inactive	inactive	inhibition [6]: inactive
CCOC1=CC(=O)[C@@]2(Oc3c(Cl)c(OC)cc(OC)c3C2=O)[C@H](C)C1	–	–	inactive	–	inhibition [7]: inactive; inhibition at 50 µM [5]: < 50%; inhibition at 50 µM [6]: < 50%
CCOc1cc(OC)c(Cl)c2c1C(=O)[C@@]1(O2)C(OC)=CC(=O)C[C@H]1C	–	290	–	–	inhibition [6]: inactive; IC50 [3]: 2000 nM
COc1cc(OC)c2c(c1Cl)O[C@@]1(C(=O)C=C(OCc3ccccc3)C[C@H]1C)C2=O	–	–	inactive	–	inhibition [7]: inactive; inhibition at 50 µM [5]: < 50%; inhibition at 50 µM [6]: < 50%
COc1cc(OC)c2c(c1Cl)O[C@]1(C2=O)C(OCc2ccccn2)=CC(=O)C[C@H]1C	32000	1300	–	–	inhibition at 50 µM [4]: < 50%
COc1cc(OC)c2c(c1Cl)O[C@]1(C2=O)C(OC2CCCC2)=CC(=O)C[C@H]1C	3200	240	–	–	IC50 [3]: 2500 nM
COc1cc(O)c(Cl)c2c1C(=O)[C@@]1(O2)C(=O)C=C(O)C[C@H]1C	–	–	inactive	inactive	inhibition [6]: inactive
COc1cc(OC)c2c(c1Cl)O[C@]1(C2=O)C(Oc2ccccc2)=CC(=O)C[C@H]1C	7200	1600	–	–	IC50 [3]: 6100 nM
COc1cc(OC)c2c(c1Cl)O[C@@]1(C(=O)C=C(OCC3CC3)C[C@H]1C)C2=O	52000	–	inactive	–	inhibition [7]: inactive; inhibition at 50 µM [5]: < 50%
COc1cc(OC)c2c(c1Cl)O[C@]1(C2=O)C(OCc2ccc(F)cc2)=CC(=O)C[C@H]1C	6500	41	–	–	IC50 [3]: 830 nM
COc1cc(OC)c2c(c1Cl)O[C@@]1(C2=O)[C@H](C)C[C@H](O)C[C@@H]1OC	–	3000	–	–	inhibition at 50 µM [4]: < 50%; inhibition [6]: inactive
COc1ccc(COC2=CC(=O)C[C@@H](C)[C@]23Oc2c(Cl)c(OC)cc(OC)c2C3=O)cc1	–	–	inactive	inactive	inhibition at 50 µM [6]: < 50%
COC1=CC(=O)[C@@]2(Oc3c(Cl)c(OC)cc(OC)c3C2=O)[C@H](C)C1	–	–	inactive	inactive	inhibition [7]: inactive; inhibition [6]: inactive
COc1cc(OC)c2c(c1Cl)O[C@@]1(C(=O)C=C(OC3CCCC3)C[C@H]1C)C2=O	27000	–	inactive	–	inhibition [7]: inactive; inhibition at 50 µM [5]: < 50%
COC1=CC(=O)C[C@@H](C)[C@]12Oc1c(Cl)c(OC)cc(OCc3cccc4ccccc34)c1C2=O	17000	–	inactive	inactive	–
COC1=CC(=O)C[C@@H](C)[C@]12Oc1c(Cl)c(O)cc(OC)c1C2=O	–	–	inactive	inactive	inhibition at 50 µM [6]: < 50%
COc1cc(OC)c2c(c1Cl)O[C@]1(C2=O)C(=O)C(C)(C)C(=O)C[C@H]1C	–	–	inactive	inactive	inhibition [6]: inactive
COc1ccccc1COC1=CC(=O)C[C@@H](C)[C@]12Oc1c(Cl)c(OC)cc(OC)c1C2=O	11000	700	–	–	inhibition at 50 µM [4]: < 50%
CCCOC1=C(I)C(=O)C[C@@H](C)[C@]12Oc1c(Cl)c(OC)cc(OC)c1C2=O	8000	230	–	–	IC50 [3]: 1600 nM
CCCCCOc1cc(OC)c(Cl)c2c1C(=O)[C@@]1(O2)C(OC)=CC(=O)C[C@H]1C	–	170	–	–	inhibition at 50 µM [4]: < 50%; inhibition at 50 µM [6]: < 50%
COc1cc(OC)c2c(c1Cl)O[C@@]1(C(=O)C=C(Cl)C[C@H]1C)C2=O	1000	–	inactive	inactive	–

From ChEMBL document CHEMBL1955834, “Disparate SAR data of griseofulvin analogues for the dermatophytes Trichophyton mentagrophytes, T. rubrum, and MDA-MB-231 cancer cells” (J Med Chem, 2012)
